Assays:
Format in all cases: cell membranes, Membrane
[1] = Displacement of [3H]muscimol from GABAA receptor in Sprague-Dawley rat spinal cord brainstem membranes
[2] = Displacement of [3H]strychnine from glycine receptor in rat spinal cord synaptosomal membranes
Summary of the method: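 Rat spinal cord synaptosomal membranes (stored at -80 °C, used within 2 weeks; 0.2-0.4 mg protein per 1.2 mL) incubated 10 min at 4 °C with 2 nM [3H]strychnine plus increasing concentrations of competitor in 50 mM sodium-potassium phosphate, pH 7.1. Rapid glass-fiber filtration, 0.15 M NaCl rinse. Nonspecific binding with 0.1 mM unlabeled strychnine. Triplicate points; IC50 from mean of three independent curves.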

[3] = Displacement of [3H]muscimol from GABAA receptor in Sprague-Dawley rat cerebral cortex membranes

| IC50 [1] [µM] | IC50 [2] [µM] | IC50 [3] [µM] | Compound |
| --- | --- | --- | --- |
| 8 | > 100 | 17.3 | COc1c(O[C@@H]2O[C@H](CI)[C@@H](O)[C@H](O)[C@H]2O)cc2c(c1OC)-c1ccc(SC)c(=O)cc1[C@@H](NC(C)=O)CC2 |
| 3.5 | 1.9 | 6.2 | COc1c(O[C@@H]2O[C@H](C)[C@@H](O)[C@H](O)[C@H]2O)cc2c(c1OC)-c1ccc(SC)c(=O)cc1[C@@H](NC(C)=O)CC2 |
| 2 | 1.3 | 3.8 | COc1c(O[C@@H]2O[C@H](CF)[C@@H](O)[C@H](O)[C@H]2O)cc2c(c1OC)-c1ccc(SC)c(=O)cc1[C@@H](NC(C)=O)CC2 |
| 8.2 | 4.3 | 7.8 | COc1c(O[C@@H]2O[C@H](CN=[N+]=[N-])[C@@H](O)[C@H](O)[C@H]2O)cc2c(c1OC)-c1ccc(SC)c(=O)cc1[C@@H](NC(C)=O)CC2 |
|  | 15.8 |  | NCC(=O)O [GLYCINE] |
| 1.9 | 1.5 | 3.4 | COc1c(O[C@@H]2O[C@H](CO)[C@@H](O)[C@H](O)[C@H]2O)cc2c(c1OC)-c1ccc(SC)c(=O)cc1[C@@H](NC(C)=O)CC2 [THIOCOLCHICOSIDE] |

| Compound | IC50 [1] [µM] | IC50 [2] [µM] | IC50 [3] [µM] |
| --- | --- | --- | --- |
| O=C1C[C@@H]2OCC=C3CN4CC[C@]56c7ccccc7N1[C@H]5[C@H]2[C@H]3C[C@H]46 [STRYCHNINE] |  | 0.014 |  |
